VLA-4 inh: inhibition in a human VLA-4 binding assay; P13612; VLA-4 expressing cells, ligand binding flow cytometry; inhibition, % (about 7 µM as worked out from the volumes in the protocol); hit rate 0.2% among 330,000; in the data active = inhibition above about 50%
Target sequence (P13612 whole entry, looked up): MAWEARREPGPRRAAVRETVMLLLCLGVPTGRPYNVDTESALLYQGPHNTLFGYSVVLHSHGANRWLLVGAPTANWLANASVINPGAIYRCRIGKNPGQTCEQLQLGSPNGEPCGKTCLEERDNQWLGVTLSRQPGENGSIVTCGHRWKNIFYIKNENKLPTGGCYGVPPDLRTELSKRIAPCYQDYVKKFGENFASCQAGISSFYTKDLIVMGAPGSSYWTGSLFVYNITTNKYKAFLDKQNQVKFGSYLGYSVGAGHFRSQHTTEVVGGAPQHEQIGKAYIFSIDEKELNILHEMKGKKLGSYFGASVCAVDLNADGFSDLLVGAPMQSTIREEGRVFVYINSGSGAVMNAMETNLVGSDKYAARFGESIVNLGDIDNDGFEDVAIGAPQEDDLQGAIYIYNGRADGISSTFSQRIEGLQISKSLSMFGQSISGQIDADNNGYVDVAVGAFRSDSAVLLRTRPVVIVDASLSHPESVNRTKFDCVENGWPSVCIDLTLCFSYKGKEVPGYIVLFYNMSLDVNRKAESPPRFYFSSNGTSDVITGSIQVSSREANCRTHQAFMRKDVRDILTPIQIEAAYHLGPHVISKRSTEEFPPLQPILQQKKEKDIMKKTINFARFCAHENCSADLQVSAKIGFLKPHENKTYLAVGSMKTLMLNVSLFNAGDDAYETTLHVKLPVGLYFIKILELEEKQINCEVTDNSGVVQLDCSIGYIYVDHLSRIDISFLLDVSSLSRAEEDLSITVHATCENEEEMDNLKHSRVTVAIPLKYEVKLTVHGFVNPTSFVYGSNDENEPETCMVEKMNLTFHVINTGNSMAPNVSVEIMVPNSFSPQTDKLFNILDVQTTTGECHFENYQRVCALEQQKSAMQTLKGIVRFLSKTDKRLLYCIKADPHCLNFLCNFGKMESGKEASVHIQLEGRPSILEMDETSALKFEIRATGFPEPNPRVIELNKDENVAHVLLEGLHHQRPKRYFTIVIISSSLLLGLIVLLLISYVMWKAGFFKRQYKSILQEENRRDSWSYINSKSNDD
DAGLB inhibitor: blocks human DAGLB lipase activity. Q8NCG7. HEK293T DAGLB membrane lysate, EnzChek fluorogenic substrate. inhibition, % at 5.17 µM. hit rate 0.059% among 340,000; in the data active = inhibition above about 34%;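 note: 0% = enzyme with vehicle and 100% = wells lacking enzyme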
Exocytosis inh: blocks lytic granule exocytosis; hit rate 0.66% among 360,000; inhibition, % at 10 µM; TALL-104 LAMP-1 surface exposure, flow cytometry; cells stimulated with thapsigargin and PMA;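 active = inhibition above about 55%, limit read from the data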
ABCB6 inh 2: inhibitors of human ABC transporter ABCB6; fluorescence ratio to DMSO, % at 10 µM; K562-ABCB6 porphyrin accumulation, flow cytometry, 1 h; active compounds read low; Q9NP58; hit rate 0.19% among 360,000;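 active = fluorescence ratio to DMSO below 75%, the collection mean minus 3 SD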;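 note: signal is porphyrin accumulated inside mitochondria; 100% equals median channel fluorescence of DMSO control wells; lower ratio means ABCB6 inhibition with less porphyrin fluorescence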
FGF22 binding-1: shifts melting point of recombinant human FGF22 | Q9HCT0 | recombinant FGF22 thermal shift, SYPRO orange fluorescence; percent of sucrose octasulfate shift, DMSO zero | activity (Tm shift, normalised), % at 9.99 µM | hit rate 1.5% among 340,000 | AID 651658;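 active = mean Tm shift, scaled 0 neutral to 100 positive control, at about 1.3% or above, every replicate too, limit read from the data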
MT1-MMP act inh: MT1-MMP (human) activation inhibition | P50281 | HT1080 RFP-PRO-GFP cells, GFP/RFP ratio fluorescence, overnight; percent of plate control window, DMSO zero | GFP/RFP ratio change, % at 20 µM | hit rate 0.061% among 360,000 | AID 651647;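 active = GFP/RFP ratio change of at least 30% with cell ATP level not reduced by more than half and red fluorescence within 50% of control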
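Assay system: HT1080 RFP-PRO-GFP cells. Benchmarks: DMSO vehicle wells and RFP-L50D-GFP reporter cell wells. Times: overnight cell settling, then overnight compound exposure, 37 °C, 5% CO2. Compound: 20 µM single dose, 1% DMSO. Read-out basis: GFP/RFP fluorescence ratio.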
FGF22 binding-2: FGF22 (human) binding in thermal shift; shares compounds with FGF22 binding-1; recombinant FGF22 thermal shift, SYPRO orange fluorescence; thermal shift activity, °C (ΔTm) at 38 µM; hit rate 2% among 1,000; AID 720646;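 active = fitted rise in melting shift crosses a set limit at or below the top valid dose tested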
TSA no protein: counter-screen for FGF22 binders: compound-only thermal shift, no protein; AID 743019; compound-only SYPRO orange thermal shift counter-screen; AC50, µM (top dose mostly 38 µM); shares compounds with FGF22 binding-1; hit rate 2% among 1,000;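 active = rising signal whose fitted curve reaches the 0.54 level within the top valid dose, showing a melting point, actives reach about 13 µM in these data; inactive = the rest, including activity in the opposite direction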; note: value is where the raw curve crosses a fixed level and not half-maximal
* marks the source's active call; other numbers are inactive results; i = inactive; . = not tested or not shown; ! = a repeat was not active; [ ] = dose if it differs, or a comment. An excerpt weighted towards active compounds, which were near 2% of everything screened.

SMILES	VLA-4 inh	DAGLB inhibitor	Exocytosis inh	ABCB6 inh 2	FGF22 binding-1	MT1-MMP act inh	FGF22 binding-2	TSA no protein
C/C=C/c1ccc2c(c1)O[C@@H](CN(C)C(=O)Nc1cc(F)ccc1F)[C@@H](C)CN([C@H](C)CO)S2(=O)=O	.	.	.	.	1.3*	.	-0.53[42 µM]	i
Cc1ccc(S(=O)(=O)NCCSc2nnnn2-c2ccccc2)cc1	26	3	-3	96	35*	0	0.19	i
C[C@H](CO)N1C[C@H](C)[C@H](CN(C)C)Oc2cc(-c3cccc(C(=O)N(C)C)c3)ccc2S1(=O)=O	.	.	.	.	0	.	.	.
Cc1nccn1-c1ccc(C(F)(F)F)cc1NC=O	13	-2	2	101	.	1	.	.
NNC(=O)c1cccc(S(=O)(=O)Nc2cccc(C(F)(F)F)c2)c1	-18	1	0	100	0	-1	.	.
CO[C@H](CN(C)S(=O)(=O)c1cccc(Cl)c1)[C@H](C)CN([C@H](C)CO)S(=O)(=O)c1cccc(Cl)c1	.	.	.	.	2.0*	.	-0.036[42 µM]	i
CCCN1C[C@H](C)[C@H](OC)CN(C)C(=O)c2cc(NC(=O)c3cnccn3)ccc2OC[C@@H]1C	.	.	.	.	1.4*	.	0.099	i
CN(C)CCNc1ncnc2oc(-c3ccccc3)c(-c3ccccc3)c12	18	-1	45	94	0	-7	.	.
C[C@@H]1CN([C@@H](C)CO)S(=O)(=O)c2ccc(C#Cc3ccncc3)cc2O[C@H]1CN(C)C(=O)C1CCOCC1	.	.	.	.	0	.	.	.
CCCCNC(=O)c1onc(CSc2ccc(F)c(F)c2)c1C(=O)NCCCC	18	-23	-1	94	31*	0	0.026	6.3µM*
CN(C)C(=O)C[C@H]1C[C@H]2c3cc(NC(=O)NC4CCCC4)ccc3O[C@H]2[C@@H](CO)O1	.	.	.	.	1	.	.	.
O=C(c1ccncc1)N1C[C@H]2[C@@H](c3ccccc31)[C@@H](CO)N2C(=O)c1ccccn1	.	.	.	.	0	.	.	.
COc1ccccc1NC(=O)c1ccc(NC(=O)COC(=O)c2ccc(O)cc2)cc1	-1	-2	2	93	1.7*	-1	0.009	i
COc1ccc2c(CC(=O)NNC(=O)c3ccc(O)cc3)coc2c1	-10	1	2	95	1.6*	0	-0.38	i
COCCN1C(=O)N[C@@H](c2cccc(C(F)(F)F)c2)[C@@H](C(=O)OC)[C@H]1C	4	-4	-9	92	.	2	.	.
C[C@H]1CN([C@@H](C)CO)C(=O)c2cc(C3=CCCC3)cnc2O[C@H]1CN(C)C(=O)CN(C)C	.	.	.	.	1.4*	.	0.001	i
COc1ccc(NC(=O)COC(=O)Cc2c[nH]c3ccccc23)cc1Cl	2	-1	-2	96	1.7*	3	-0.2	i
CO[C@H]1CN(C)C(=O)c2cc(NC(=O)NC(C)C)ccc2OC[C@@H](C)N(Cc2ccc(-c3ccccn3)cc2)C[C@H]1C	.	.	.	.	0	.	.	.
CC1(C(=O)NS(=O)(=O)c2ccc(Cl)cc2)CCN1C(=O)C1(c2ccccc2)CCCC1 (stereo not given)	.	.	6	101	0	2	.	.
CCOC(=O)c1cc(-c2ccccc2)nn1CC1CC(c2cccnc2)=NO1 (stereo not given)	22	-1	3	99	0	-1	.	.
CN(C)c1ccc(/C=C/C(=O)c2ccc(O)cc2)cc1	.	-92	15	129	1	-121	.	.
COCC(=O)N(C)C[C@@H]1Oc2cc(C#C[C@H](C)O)ccc2S(=O)(=O)N([C@@H](C)CO)C[C@H]1C	.	.	.	.	36*	.	0.021[42 µM]	i
O=C(COC(=O)c1ccccc1Br)NCCC1=CCCCC1	2	-3	1	96	24*	2	0.053	i
O=C(N[C@H]1CC[C@@H](CCNS(=O)(=O)c2ccc(F)cc2)O[C@H]1CO)C1CCCC1	.	.	.	.	9.7*	.	0.12[42 µM]	i
c1ccc(NCc2ccccn2)cc1	-15	1	-2	93	1.4*	-1	0.23	i
SMILES	VLA-4 inh	DAGLB inhibitor	Exocytosis inh	ABCB6 inh 2	FGF22 binding-1	MT1-MMP act inh	FGF22 binding-2	TSA no protein
Cc1cccc(NC(=O)COc2coc(CN3CCc4ccccc4C3)cc2=O)c1	4	3	7	86	7.0*	9	-0.023	i
CN1C(=O)c2cc(NC(=O)c3cccc(F)c3)ccc2OC[C@@H]2O[C@H](CC(=O)NCc3ccccc3)CC[C@@H]21	.	.	.	.	2.2*	.	-0.46[42 µM]	i
COc1ccc2o/c(=N\O)c(C(=O)Nc3ccc(C)cc3)cc2c1	.	-4	18	93	2.3*	0	0.091	i
COc1ccccc1N1CCN(CCCNc2c(C)c(=O)n(C)c(=O)n2C)CC1	33	2	4	92	-1	-2	.	.
Cn1c(=O)c2c(-c3ccccc3)n(-c3cc(Cl)c([N+](=O)[O-])cc3O)cc2n(C)c1=O	.	.	3	96	1.6*	2	.	i
C[C@@H]1CN([C@H](C)CO)C(=O)Cc2cc(NC(=O)C3CCCCC3)ccc2O[C@@H]1CN(C)C(=O)NC1CCCCC1	.	.	.	.	0	.	.	.
NC(=O)C1CCN(C(=O)CN(c2ccc3c(c2)OCCO3)S(=O)(=O)c2ccccc2)CC1	1	3	12	107	0	2	.	.
COc1ccc2c3c([nH]c2c1)[C@@H](CO)N(C(=O)Nc1ccccc1F)CC31CN(C(C)=O)C1	.	.	.	.	0	.	.	.
CSc1ncccc1C(=O)Nc1ccc(S(=O)(=O)N2CCCC2)cc1	-32	2	-2	96	1.6*	0	0.21	i
COc1cc(N)c(Cl)cc1C(=O)OCC(=O)NCC1CCCO1 (stereo not given)	18	0	2	99	0	0	.	.
COc1ccccc1-c1ccc2c(c1)O[C@@H](CN(C)C(=O)Nc1cccc(F)c1)[C@H](C)CN([C@@H](C)CO)S2(=O)=O	.	.	.	.	2.0*	.	-0.15	11µM*
C[C@@H]1CN([C@@H](C)CO)C(=O)c2cc(Br)cnc2O[C@H]1CN(C)C(=O)C1CC1	.	0	-2	97	2.4*!	6	0.093	i
COc1cccc(NC(=S)NCCN2CCOCC2)c1	6	2	0	98	.	4	.	.
COc1ccccc1-c1cnc2c(c1)C(=O)N([C@@H](C)CO)C[C@H](C)[C@@H](CN(C)Cc1cncnc1)O2	.	.	.	.	0	.	.	.
